The values below come from ChEMBL document CHEMBL3603808, “Discovery and structure of a new inhibitor scaffold of the autophagy initiating kinase ULK1” (Bioorg Med Chem, 2015).

One assay deals with HeLa. Nature of the assay: Inhibition of autophagy in human HeLa cells assessed as induction of LC3-I protein accumulation at 4 uM incubated for 24 hrs by immunoblotting method. It is filed as functional, cell-based. The procedure, abridged: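 HeLa cells were grown in DMEM with 10% FBS to about 50% confluency, then given 4 µM compound or DMSO for 24 h. Cold-PBS wash, lysis in TBS pH 7.6 with 1% Triton-X, 0.2% SDS and protease/phosphatase inhibitors. Lysates were protein-normalized and immunoblotted for LC3-I/LC3-II, with actin as loading control.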

Assay [1] concerns the target T1, 3-phosphoinositide-dependent protein kinase 1 (Homo sapiens, UniProt O15530).
T1 sequence (O15530 whole entry): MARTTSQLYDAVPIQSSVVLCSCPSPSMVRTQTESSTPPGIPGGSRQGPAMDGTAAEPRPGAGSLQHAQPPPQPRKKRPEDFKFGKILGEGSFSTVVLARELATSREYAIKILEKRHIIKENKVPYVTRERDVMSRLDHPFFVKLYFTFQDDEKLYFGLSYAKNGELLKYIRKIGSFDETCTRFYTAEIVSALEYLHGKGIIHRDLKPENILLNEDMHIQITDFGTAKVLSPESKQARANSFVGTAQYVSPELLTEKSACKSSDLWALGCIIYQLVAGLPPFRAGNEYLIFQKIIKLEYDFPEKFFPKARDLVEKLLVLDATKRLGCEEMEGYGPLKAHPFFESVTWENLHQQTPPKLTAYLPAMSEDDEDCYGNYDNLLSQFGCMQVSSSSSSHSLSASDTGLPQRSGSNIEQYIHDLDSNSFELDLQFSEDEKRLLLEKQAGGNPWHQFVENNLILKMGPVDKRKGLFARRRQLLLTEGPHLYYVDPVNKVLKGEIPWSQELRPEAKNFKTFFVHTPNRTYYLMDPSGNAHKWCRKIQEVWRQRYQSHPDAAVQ
The experiment in a line: Inhibition of recombinant PDK1 (unknown origin) using PDK1tide substrate incubated for 7 mins. The procedure, abridged: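 Recombinant PDK1 at 5 nM with 50 µM synthetic PDK1tide in 50 mM HEPES pH 7.5, 10 mM MgCl2, 1 mg/ml BSA, 0.02% Triton-X and 50 µM DTT. Stopped after 7 min by spotting onto nitrocellulose, washed three times in 1% phosphoric acid and phosphorimaged. IC50 from curve fitting; duplicate.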

For assay [2], the target named is T2, Serine/threonine-protein kinase ULK2 (Homo sapiens, UniProt Q8IYT8).
T2 sequence (Q8IYT8 whole entry): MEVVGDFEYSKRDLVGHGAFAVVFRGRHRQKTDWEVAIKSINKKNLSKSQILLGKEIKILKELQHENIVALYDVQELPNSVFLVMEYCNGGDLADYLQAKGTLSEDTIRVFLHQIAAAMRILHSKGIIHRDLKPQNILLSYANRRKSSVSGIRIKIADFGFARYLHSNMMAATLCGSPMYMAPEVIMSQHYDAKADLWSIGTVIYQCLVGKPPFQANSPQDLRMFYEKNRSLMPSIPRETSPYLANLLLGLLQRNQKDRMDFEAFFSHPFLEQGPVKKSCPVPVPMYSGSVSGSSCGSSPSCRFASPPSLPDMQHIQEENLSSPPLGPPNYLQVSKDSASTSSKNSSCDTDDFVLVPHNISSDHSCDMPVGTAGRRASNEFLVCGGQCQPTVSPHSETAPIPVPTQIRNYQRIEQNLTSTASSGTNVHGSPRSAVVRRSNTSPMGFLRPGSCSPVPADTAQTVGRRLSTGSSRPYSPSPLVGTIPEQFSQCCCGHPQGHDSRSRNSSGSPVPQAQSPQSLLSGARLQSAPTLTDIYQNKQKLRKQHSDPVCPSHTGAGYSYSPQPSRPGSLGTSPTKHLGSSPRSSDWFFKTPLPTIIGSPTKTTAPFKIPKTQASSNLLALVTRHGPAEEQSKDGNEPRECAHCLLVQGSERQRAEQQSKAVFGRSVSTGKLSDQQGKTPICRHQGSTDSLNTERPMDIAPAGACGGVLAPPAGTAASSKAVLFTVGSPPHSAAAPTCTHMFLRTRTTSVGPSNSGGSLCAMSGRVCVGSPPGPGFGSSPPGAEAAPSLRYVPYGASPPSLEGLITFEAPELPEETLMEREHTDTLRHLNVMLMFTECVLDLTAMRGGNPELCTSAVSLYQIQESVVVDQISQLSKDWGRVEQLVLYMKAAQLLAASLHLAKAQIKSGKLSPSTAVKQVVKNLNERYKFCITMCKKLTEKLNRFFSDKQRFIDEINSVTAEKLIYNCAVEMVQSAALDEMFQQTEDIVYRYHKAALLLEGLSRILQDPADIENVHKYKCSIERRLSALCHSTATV
Nature of the assay: Inhibition of SUMO-tagged ULK2 (unknown origin) kinase domain expressed in KRX cells using [32P]-gamma-ATP and myelin basic protein substrate incubated for 7 mins. It is filed as single protein. The procedure, abridged:
(§1)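 Enzyme at 5 nM with 50 µM cold ATP, 0.05 µCi/µl 32P-γ-ATP and 20 µM myelin basic protein as substrate. Reactions were spotted onto nitrocellulose, washed three times in 1% phosphoric acid, dried and imaged by phosphorimager. IC50 from curve fitting; duplicate.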

Assay [3] deals with T3, Serine/threonine-protein kinase ULK1 (Homo sapiens, UniProt O75385).
T3 sequence (O75385 whole entry): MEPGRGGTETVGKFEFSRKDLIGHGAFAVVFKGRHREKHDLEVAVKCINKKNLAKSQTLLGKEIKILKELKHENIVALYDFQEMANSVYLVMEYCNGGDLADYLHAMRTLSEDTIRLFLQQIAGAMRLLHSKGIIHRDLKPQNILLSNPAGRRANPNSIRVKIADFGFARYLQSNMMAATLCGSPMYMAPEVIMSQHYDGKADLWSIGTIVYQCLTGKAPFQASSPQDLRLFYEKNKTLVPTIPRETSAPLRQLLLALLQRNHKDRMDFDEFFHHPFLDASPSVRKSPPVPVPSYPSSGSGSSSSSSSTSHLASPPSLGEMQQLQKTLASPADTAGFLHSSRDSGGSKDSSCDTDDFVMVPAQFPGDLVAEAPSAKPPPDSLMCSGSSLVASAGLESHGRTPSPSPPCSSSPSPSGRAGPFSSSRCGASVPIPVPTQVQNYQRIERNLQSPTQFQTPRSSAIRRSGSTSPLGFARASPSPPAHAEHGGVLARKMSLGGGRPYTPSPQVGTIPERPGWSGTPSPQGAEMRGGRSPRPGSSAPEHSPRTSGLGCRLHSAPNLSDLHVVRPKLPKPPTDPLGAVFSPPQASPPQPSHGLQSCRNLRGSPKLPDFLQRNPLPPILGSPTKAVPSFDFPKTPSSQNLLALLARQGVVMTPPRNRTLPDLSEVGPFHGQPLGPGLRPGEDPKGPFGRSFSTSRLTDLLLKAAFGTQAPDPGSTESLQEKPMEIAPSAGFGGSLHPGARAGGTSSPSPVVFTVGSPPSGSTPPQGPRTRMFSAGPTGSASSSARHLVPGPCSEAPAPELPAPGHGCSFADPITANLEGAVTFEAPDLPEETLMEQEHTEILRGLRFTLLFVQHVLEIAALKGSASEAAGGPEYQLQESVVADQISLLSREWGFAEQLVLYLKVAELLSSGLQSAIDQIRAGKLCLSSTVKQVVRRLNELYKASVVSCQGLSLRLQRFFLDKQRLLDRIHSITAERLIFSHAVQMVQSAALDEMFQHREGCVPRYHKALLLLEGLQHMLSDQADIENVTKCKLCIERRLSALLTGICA
The experiment in a line: Inhibition of SUMO-tagged ULK1 (unknown origin) kinase domain expressed in KRX cells using [32P]-gamma-ATP and myelin basic protein substrate incubated for 7 mins. Type of assay: cell-based. The procedure, abridged:
as §1

Each structure is given as a SMILES string. Calls of active or inactive are those of the source. No cut-off for these calls is given here.

`O=C(NCCCNc1nc(Nc2cccc(CN3CCOCC3)c2)ncc1C1CC1)C1CCC1`: in the assay on HeLa, the result was Active. The 50% inhibitory concentration (IC50) (as a rule, the concentration that gives 50% inhibition) in assay [1] was 421 nM.

As to `O=C(NCCCNc1nc(Nc2cccc(NC(=O)N3CCCC3)c2)ncc1I)c1cccs1` [BX-795], the IC50 in assay [2] turned out to be 310 nM; in assay [3], 87 nM; in assay [1], 65 nM. The result with HeLa was Active.

With `O=C(NCCCNc1nc(Nc2cccc(NC(=O)N3CCCC3)c2)ncc1I)C1CC1`, the values for the IC50 in assay [2], in assay [3] and in assay [1] were 200 nM, 67 nM and 56 nM, respectively. For the same compound, in the assay with HeLa, the result was Active.
